Reference: ChEMBL document CHEMBL4680373, “Evaluation of 5-(Trifluoromethyl)-1,2,4-oxadiazole-Based Class IIa HDAC Inhibitors for Huntington's Disease” (ACS Med Chem Lett, 2021)

Tests used:
[1] = Toxicity in CBAxC57BL/6J mouse assessed as effect on provoked biting at 10 to 100 mg/kg, po bid for 14.5 days; assay type: organism-based; conditions: in vivo, 348 h, dose 10-100 mg/kg, time 14.5 day
Summary of the method: (§1)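 R6/2 HD mice and wild-type littermates, male and female, were dosed orally b.i.d. at 10, 30 or 100 mg/kg or with vehicle for 14.5 days. Vehicle was 10% (w/v) hydroxypropyl-β-cyclodextrin in 50 mM citrate buffer. Body weight, body temperature, passive observations and active manipulation scores were recorded. Blood and brain were collected 2 h after the final dose.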

[2] = Toxicity in CBAxC57BL/6J mouse assessed as effect on stereotypy at 10 to 100 mg/kg, po bid for 14.5 days; assay type: organism-based; conditions: in vivo, 348 h, dose 10-100 mg/kg, time 14.5 day; summary of the method: as §1
[3] = target: Class 1 histone deacetylase (Homo sapiens, UniProt Q13547+O15379+Q92769+Q9BY41); assay: Inhibition of Class 1 HDAC in human HEK293 cells using H4K12 as substrate by fluorogenic assay; assay type: cell-based
[4] = target: Muscarinic acetylcholine receptor M1 (Homo sapiens, UniProt P11229); assay: Displacement of [3H]pirenzapine from human recombinant M1 receptor incubated for 1 hr by radiometric scintillation counting analysis
Sequence of Muscarinic acetylcholine receptor M1 (P11229 whole entry): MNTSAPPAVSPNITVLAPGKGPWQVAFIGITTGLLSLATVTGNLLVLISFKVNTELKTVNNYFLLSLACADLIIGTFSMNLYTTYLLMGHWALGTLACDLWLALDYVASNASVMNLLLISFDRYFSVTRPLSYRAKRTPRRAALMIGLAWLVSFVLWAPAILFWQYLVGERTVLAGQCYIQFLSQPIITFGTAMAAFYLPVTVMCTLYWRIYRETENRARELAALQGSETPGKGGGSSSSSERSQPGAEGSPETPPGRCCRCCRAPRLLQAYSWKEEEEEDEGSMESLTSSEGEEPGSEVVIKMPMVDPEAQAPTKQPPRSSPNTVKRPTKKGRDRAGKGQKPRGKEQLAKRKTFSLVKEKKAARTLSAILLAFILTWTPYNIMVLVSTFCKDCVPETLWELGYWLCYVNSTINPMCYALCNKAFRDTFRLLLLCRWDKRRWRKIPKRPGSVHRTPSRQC

[5] = Tmax in C57BL/6J mouse blood at 11.5 mg/kg, po administered via gavage by LC-MS/MS analysis; assay type: ADME, organism-based
[6] = target: T1, Protein deacetylase HDAC6 (Homo sapiens, UniProt Q9UBN7); assay: Inhibition of HDAC6 (unknown origin) expressed in human HEK-Freestyle cells using Boc-Lys(Ac) as substrate by fluorogenic assay; assay type: cell-based
T1 sequence (Q9UBN7 whole entry): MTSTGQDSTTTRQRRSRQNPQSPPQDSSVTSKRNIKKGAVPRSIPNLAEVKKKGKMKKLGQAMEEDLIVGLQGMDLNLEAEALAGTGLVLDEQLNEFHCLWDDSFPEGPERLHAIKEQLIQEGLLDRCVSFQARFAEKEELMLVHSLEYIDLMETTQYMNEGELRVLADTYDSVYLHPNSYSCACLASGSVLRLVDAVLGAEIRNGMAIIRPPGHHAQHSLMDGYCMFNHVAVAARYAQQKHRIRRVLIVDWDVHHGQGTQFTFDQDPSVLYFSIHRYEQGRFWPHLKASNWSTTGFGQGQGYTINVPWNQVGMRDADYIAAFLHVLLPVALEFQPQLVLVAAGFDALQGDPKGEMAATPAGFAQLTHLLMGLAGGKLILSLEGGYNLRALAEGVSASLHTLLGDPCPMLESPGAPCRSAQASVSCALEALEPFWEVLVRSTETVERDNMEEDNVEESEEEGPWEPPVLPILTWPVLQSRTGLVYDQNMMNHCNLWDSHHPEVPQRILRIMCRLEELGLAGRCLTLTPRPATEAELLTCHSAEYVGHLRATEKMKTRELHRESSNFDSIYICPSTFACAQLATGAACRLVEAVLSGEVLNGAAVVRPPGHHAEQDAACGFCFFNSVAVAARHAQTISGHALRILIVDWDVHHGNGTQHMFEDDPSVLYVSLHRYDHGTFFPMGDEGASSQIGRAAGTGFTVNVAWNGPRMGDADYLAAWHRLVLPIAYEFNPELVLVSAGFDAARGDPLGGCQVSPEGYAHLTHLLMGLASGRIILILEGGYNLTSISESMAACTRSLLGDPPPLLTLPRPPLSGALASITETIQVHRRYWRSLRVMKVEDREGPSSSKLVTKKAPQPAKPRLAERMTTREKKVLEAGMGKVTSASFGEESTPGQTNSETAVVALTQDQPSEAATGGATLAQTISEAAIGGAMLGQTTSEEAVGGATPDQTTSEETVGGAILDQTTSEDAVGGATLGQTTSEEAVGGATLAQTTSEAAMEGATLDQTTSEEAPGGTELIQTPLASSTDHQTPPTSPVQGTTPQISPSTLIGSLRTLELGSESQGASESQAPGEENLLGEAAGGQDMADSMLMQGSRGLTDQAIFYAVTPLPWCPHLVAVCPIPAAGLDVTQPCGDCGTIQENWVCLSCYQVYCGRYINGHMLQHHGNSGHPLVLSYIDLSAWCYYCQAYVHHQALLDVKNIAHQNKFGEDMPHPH
Summary of the method: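 HDAC6 was supplied as lysate of HEK cells overexpressing the enzyme. Activity was read with the class I/IIb-specific fluorogenic substrate Boc-Lys-(Ac)-AMC. IC50 is the geometric mean of three experiments.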

[7] = target: Cytochrome P450 2C8 (Homo sapiens, UniProt P10632); assay: Inhibition of CYP2C8 in human liver microsomes using amodiaquine as substrate incubated for 15 mins by LC-MS/MS analysis; assay type: ADME
Sequence of Cytochrome P450 2C8 (P10632 whole entry): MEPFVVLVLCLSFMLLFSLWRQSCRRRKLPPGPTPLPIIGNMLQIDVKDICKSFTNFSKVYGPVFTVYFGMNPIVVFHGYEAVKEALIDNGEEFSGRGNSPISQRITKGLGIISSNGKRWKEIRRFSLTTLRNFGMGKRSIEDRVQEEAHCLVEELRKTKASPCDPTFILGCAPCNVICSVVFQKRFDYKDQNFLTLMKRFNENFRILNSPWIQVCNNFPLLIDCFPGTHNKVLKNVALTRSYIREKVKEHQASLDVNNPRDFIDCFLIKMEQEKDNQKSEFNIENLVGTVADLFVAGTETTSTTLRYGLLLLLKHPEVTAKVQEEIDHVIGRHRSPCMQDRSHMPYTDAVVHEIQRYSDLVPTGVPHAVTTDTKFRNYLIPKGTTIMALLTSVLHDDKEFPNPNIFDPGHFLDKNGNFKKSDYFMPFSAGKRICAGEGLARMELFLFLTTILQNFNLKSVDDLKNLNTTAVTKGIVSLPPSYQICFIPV

[8] = Time during which drug concentration exceeds the IC50 for inhibition of human Class 2A HDAC in C57BL/6J mouse brain at 10 mg/kg, po administered via gavage by LC-MS/MS analysis; assay type: organism-based; conditions: in vivo
Summary of the method: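 Single oral gavage doses of 10, 30 or 100 mg/kg were given to C57/BL6 mice. Brain and blood were sampled from 0.25 to 12 h and compound measured by LC-MS/MS. The time that total brain exposure stayed above the class IIa cellular IC50 was then estimated.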

[9] = Unbound fraction in mouse blood by equilibrium dialysis method; assay type: ADME, tissue-based
Summary of the method: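 Compound added to mouse blood; unbound fraction determined by equilibrium dialysis.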

[10] = In vivo inhibition of Class 1 HDAC in C57BL/6J mouse brain assessed as increase in H4K12 acetylation administered orally via gavage measured after 2 to 4 hrs by dot blot technique; assay type: organism-based; conditions: po, dose lower 10 mg/kg, time lower 2 hrs, dose upper 100 mg/kg, time upper 4 hrs
Summary of the method: (§2)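 Mice received single oral gavage doses of 10, 30 or 100 mg/kg, and brains were sampled from 0.25 to 12 h. Brain compound levels were measured by LC-MS/MS. Dot blots read H4K12 acetylation normalized to histone H4, or pan-acetyl-lysine normalized to tubulin.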

[11] = Toxicity in CBAxC57BL/6J mouse assessed as effect on body temperature at 10 to 100 mg/kg, po bid for 14.5 days; assay type: organism-based; conditions: in vivo, 348 h, dose 10-100 mg/kg, time 14.5 day; summary of the method: as §1
[12] = Toxicity in CBAxC57BL/6J mouse assessed as effect on loss of paw pull at 10 to 100 mg/kg, po bid for 14.5 days; assay type: organism-based; conditions: in vivo, 348 h, dose 10-100 mg/kg, time 14.5 day; summary of the method: as §1
[13] = Toxicity in CBAxC57BL/6J mouse assessed as effect on shivering at 10 to 100 mg/kg, po bid for 14.5 days; assay type: organism-based; conditions: in vivo, 348 h, dose 10-100 mg/kg, time 14.5 day; summary of the method: as §1
[14] = In vivo inhibition of Class 1/2B HDAC in C57BL/6J mouse brain assessed as increase in global pan-acetylation at 10 mg/kg, po administered via gavage measured after 2 hrs by dot blot technique; assay type: organism-based; summary of the method: as §2
[15] = Stability of the compound in simulated gastric fluid at 10 uM at pH 1.2 incubated for 4 hrs by LC-MS/MS analysis

Compound: C[C@H](CN1CCC[C@@H]1C)NC(=O)c1ccc(-c2noc(C(F)(F)F)n2)cc1
- Activity [1]: Non-Toxic
- Activity [2]: Non-Toxic
- IC50 [3]: 9.9 µM
- Kd [4]: > 5 µM
- Tmax [5]: 30 min
- IC50 [6]: 22 µM
- IC50 [7]: > 50 µM
- T>IC50 [8]: 4 h
- fraction unbound [9]: 0.73
- Activity [10]: Toxic
- Activity [11]: Non-Toxic
- Activity [12]: Non-Toxic
- Activity [13]: Non-Toxic
- Activity [14]: Toxic
- Stability [15]: Stable
